Measurements: ChEMBL document CHEMBL1128578, “Synthesis and cytotoxicity of novel lignans” (J Med Chem, 1995)

What was measured:
GLC4 cell line [1] = test: Cytotoxic effect against GLC4 (human small cell lung carcinoma cell line) using the microculture tetrazolium (MTT) assay based on continuous incubation; assay type: functional
Summary of the method: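 GLC4 cells in exponential growth (>90% viable by trypan blue) seeded at 3750/well in RPMI 1640 + 10% FCS; compounds from 200× DMSO stocks, final DMSO ≤0.25%, top concentration 100 μM, present continuously for 4 days at 37 °C, 5% CO2. MTT added for 3 h 45 min, formazan dissolved in DMSO, absorbance 520 nm; IC50 = 50% growth inhibition; n=3 separate experiments.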

GLC4 cell line [2] = test: Cytotoxic effect against GLC4 (human small cell lung carcinoma cell line) using the microculture tetrazolium (MTT) assay based on 2 hr incubation; assay type: functional
Summary of the method: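 GLC4 SCLC cells (suspension, RPMI 1640 + 10% heat-inactivated FCS, 37 °C, 5% CO2), exponential phase, >90% viable; 3750 cells/well. Compounds diluted from 200× DMSO stocks (≤0.25% DMSO final), up to 100 μM; exposed 2 h, washed three times, then cultured 4 days. MTT 3 h 45 min, formazan in DMSO, A520; IC50 from % growth inhibition, triplicate separate experiments.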

COc1cc([C@@H]2c3cc4c(cc3[C@H](O)[C@H]3COC(=O)[C@H]23)OCO4)cc(OC)c1O was tested, and the IC50 (GLC4 cell line [1]; Homo sapiens, GLC4) was 0.03 µM and the IC50 (GLC4 cell line [2]; Homo sapiens, GLC4, 2 h) was 3.1 µM.

COc1cc([C@@H]2c3cc4c(c(OC)c3[C@H](O)[C@H]3COC(=O)[C@H]23)OCO4)cc(OC)c1OC was tested, and the IC50 (GLC4 cell line [1]; Homo sapiens, GLC4) was 0.06 µM and the IC50 (GLC4 cell line [2]; Homo sapiens, GLC4, 2 h) was 0.25 µM.

Compound CC1CCC(C(C)C)C(O[C@@H]2OC(=O)[C@H](Cc3ccc4c(c3)OCO4)[C@H]2Cc2ccc3c(c2)OCO3)C1 (stereo partly drawn) has an IC50 (GLC4 cell line [1]; Homo sapiens, GLC4) of 44 µM.

COc1cc(C[C@H]2C(=O)O[C@@H](OC3CC(C)CCC3C(C)C)[C@@H]2C(Sc2ccccc2)(Sc2ccccc2)c2ccc3c(c2)OCO3)ccc1OCc1ccccc1 (stereo partly drawn) showed an IC50 (GLC4 cell line [1]; Homo sapiens, GLC4) of over 100 µM.

COc1cc([C@@H](O)[C@H]2C(=O)O[C@@H](OC3CC(C)CCC3C(C)C)[C@@H]2C(=O)c2ccc3c(c2OC)OCO3)cc(OC)c1OC (stereo partly drawn) was tested, and the IC50 (GLC4 cell line [1]; Homo sapiens, GLC4) was 1.7 µM and the IC50 (GLC4 cell line [2]; Homo sapiens, GLC4, 2 h) was 7.2 µM.

With COc1cc([C@@H](O)[C@H]2C(=O)O[C@@H](OC3CC(C)CCC3C(C)C)[C@@H]2C2(c3ccc4c(c3OC)OCO4)SCCCS2)cc(OC)c1OCc1ccccc1 (stereo partly drawn) the IC50 (GLC4 cell line [1]; Homo sapiens, GLC4) was 48 µM.

For COc1cc([C@@H](O)[C@H]2C(=O)O[C@@H](OC3CC(C)CCC3C(C)C)[C@@H]2C2(c3ccc4c(c3OC)OCO4)SCCCS2)cc(OC)c1OC (stereo partly drawn), the IC50 (GLC4 cell line [1]; Homo sapiens, GLC4) was 8.8 µM and the IC50 (GLC4 cell line [2]; Homo sapiens, GLC4, 2 h) was 75 µM.

Work on O=C1C[C@@H](C2(c3ccc4c(c3)OCO4)SCCCS2)CO1 yielded an IC50 (GLC4 cell line [1]; Homo sapiens, GLC4) of 36 µM.

For CO[C@@H]1OC(=O)[C@H](Cc2ccc3c(c2)OCO3)[C@H]1C(Sc1ccccc1)(Sc1ccccc1)c1ccc2c(c1)OCO2, the IC50 (GLC4 cell line [1]; Homo sapiens, GLC4) was over 100 µM.

Work on CC1CCC(C(C)C)C(O[C@@H]2OC(=O)[C@H](Cc3ccc4c(c3)OCO4)[C@H]2C(Sc2ccccc2)(Sc2ccccc2)c2ccc3c(c2)OCO3)C1 (stereo partly drawn) yielded an IC50 (GLC4 cell line [1]; Homo sapiens, GLC4) of 40 µM.

For COc1cc([C@@H](O)[C@H]2C(=O)O[C@@H](OC3CC(C)CCC3C(C)C)[C@@H]2C2(c3ccc(O)c(O)c3OC)SCCCS2)cc(OC)c1OCc1ccccc1 (stereo partly drawn), the IC50 (GLC4 cell line [1]; Homo sapiens, GLC4) was 10 µM and the IC50 (GLC4 cell line [2]; Homo sapiens, GLC4, 2 h) was over 100 µM.

COc1cc([C@@H]2c3cc4c(cc3[C@H](O[C@@H]3O[C@H](CO)[C@@H](O)[C@H](O)[C@H]3O)[C@H]3COC(=O)[C@H]23)OCO4)cc(OC)c1OC gave an IC50 (GLC4 cell line [1]; Homo sapiens, GLC4) of 10 µM and an IC50 (GLC4 cell line [2]; Homo sapiens, GLC4, 2 h) of 58 µM.

Work on COc1cc(C[C@H]2C(=O)OC[C@@H]2Cc2ccc3c(c2)OCO3)ccc1O yielded an IC50 (GLC4 cell line [1]; Homo sapiens, GLC4) of 6.5 µM and an IC50 (GLC4 cell line [2]; Homo sapiens, GLC4, 2 h) of over 100 µM.

COc1c(C2([C@@H]3CC(=O)O[C@H]3OC3CC(C)CCC3C(C)C)SCCCS2)ccc2c1OCO2 (stereo partly drawn) gave an IC50 (GLC4 cell line [1]; Homo sapiens, GLC4) of 29 µM.

Compound COc1ccc(C[C@H]2[C@H](OC3CC(C)CCC3C(C)C)OC(=O)[C@@H]2Cc2ccc(OC)c(OC)c2)cc1OC (stereo partly drawn) has an IC50 (GLC4 cell line [1]; Homo sapiens, GLC4) of 35 µM.

COc1c(C2([C@H]3COC(=O)C3)SCCCS2)ccc2c1OCO2 was tested, and the IC50 (GLC4 cell line [1]; Homo sapiens, GLC4) was 54 µM.

COc1cc([C@@H]2c3cc4c(cc3C[C@H]3COC(=O)[C@@H]32)OCO4)cc(OC)c1OC [DESOXYPODOPHYLLOTOXIN] gave an IC50 (GLC4 cell line [1]; Homo sapiens, GLC4) of 0.008 µM and an IC50 (GLC4 cell line [2]; Homo sapiens, GLC4, 2 h) of 0.12 µM.

COc1cc([C@@H]2c3cc4c(cc3[C@@H](O[C@@H]3O[C@@H]5CO[C@@H](C)O[C@H]5[C@H](O)[C@H]3O)[C@H]3COC(=O)[C@H]23)OCO4)cc(OC)c1O [ETOPOSIDE] gave an IC50 (GLC4 cell line [1]; Homo sapiens, GLC4) of 0.82 µM and an IC50 (GLC4 cell line [2]; Homo sapiens, GLC4, 2 h) of 4 µM.

Compound COc1cc([C@@H]2c3cc4c(cc3[C@H](O)[C@H]3COC(=O)[C@H]23)OCO4)cc(OC)c1OC [PODOFILOX] has an IC50 (GLC4 cell line [1]; Homo sapiens, GLC4) of 0.06 µM and an IC50 (GLC4 cell line [2]; Homo sapiens, GLC4, 2 h) of 0.15 µM.

Compound COc1cc([C@@H]2c3cc4c(cc3[C@@H](O[C@@H]3O[C@@H]5CO[C@@H](c6cccs6)O[C@H]5[C@H](O)[C@H]3O)[C@H]3COC(=O)[C@H]23)OCO4)cc(OC)c1O [TENIPOSIDE] has an IC50 (GLC4 cell line [1]; Homo sapiens, GLC4) of 0.48 µM and an IC50 (GLC4 cell line [2]; Homo sapiens, GLC4, 2 h) of 2.8 µM.

With CISPLATIN the IC50 (GLC4 cell line [1]; glc4) was 1.1 µM and the IC50 (GLC4 cell line [2]; glc4) was 4.6 µM.
